Experimental data as given in ChEMBL document CHEMBL1955778, “Design and synthesis of novel 7-aminoquinazoline derivatives: antitumor and anticonvulsant activities” (Bioorg Med Chem Lett, 2012).

Columns and labels:
SK-OV-3 = test: Growth inhibition of human SKOV3 cells at 10 uM relative to control; assay type: functional; details: read-out: GI
In short: (§1)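 Each cell line in a 60-line human tumour panel exposed to one 10 μM concentration. Growth inhibition percentage computed as 100 minus the percentage activity relative to control.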

OVCAR-4 = test: Growth inhibition of human OVCAR4 cells at 10 uM relative to control; assay type: functional; details: read-out: GI; in short: as §1
OVCAR-3 = test: Growth inhibition of human OVCAR3 cells at 10 uM relative to control; assay type: functional; details: read-out: GI; in short: as §1
UACC-62 = test: Growth inhibition of human UACC62 cells at 10 uM relative to control; assay type: functional; details: read-out: GI
In short: (§2)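 Single-dose screen across the 60-cell-line human tumor panel at 10 μM. Growth inhibition is reported as a percentage, taken as 100 minus the % growth relative to untreated control.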

SK-MEL-5 = test: Growth inhibition of human SK-MEL-5 cells at 10 uM relative to control; assay type: functional; details: read-out: GI; in short: as §1
MDA-MB-435 = test: Growth inhibition of human MDA-MB-435 cells at 10 uM relative to control; assay type: functional; details: read-out: GI; in short: as §1
SNB-75 = test: Growth inhibition of human SNB75 cells at 10 uM relative to control; assay type: functional; details: read-out: GI; in short: as §2
SF-539 = test: Growth inhibition of human SF539 cells at 10 uM relative to control; assay type: functional; details: read-out: GI; in short: as §1
A549 = test: Growth inhibition of human A549 cells at 10 uM relative to control; assay type: functional; details: read-out: GI; in short: as §1
EKVX = test: Growth inhibition of human EKVX cells at 10 uM relative to control; assay type: functional; details: read-out: GI; in short: as §1
RPMI-8226 = test: Growth inhibition of human RPMI8226 cells at 10 uM relative to control; assay type: functional; details: read-out: GI; in short: as §1
MOLT-4 = test: Growth inhibition of human MOLT4 cells at 10 uM relative to control; assay type: functional; details: read-out: GI; in short: as §1
K562 = test: Growth inhibition of human K562 cells at 10 uM relative to control; assay type: functional; details: read-out: GI; in short: as §1
CCRF-CEM = test: Growth inhibition of human CCRF-CEM cells at 10 uM relative to control; assay type: functional; details: read-out: GI; in short: as §1
HL-60(TB) = test: Growth inhibition of human HL-60(TB) cells at 10 uM relative to control; assay type: functional; details: read-out: GI
In short: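 Single-dose screen at 10 μM across the 60-cell-line tumour panel. Percent growth inhibition = 100 minus percent growth activity relative to untreated control.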

Mus musculus [1] = species on record: Mus musculus; test: Protective index, ratio of TD50 for mouse to ED50 for pentylenetetrazol-induced seizure in mouse; assay type: functional
In short: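 Mice. Index is TD50/ED50. TD50 is the dose causing minimal neurological toxicity in 50% of mice in the Chimney test. ED50 is the dose protecting 50% of mice against pentylenetetrazole-induced seizures. Both are estimated from testing at several doses.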

[2] = Toxicity in ip dose mouse assessed as mortality; assay type: organism-based; details: in vivo
In short: (§3)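 In mice, LD50 is the dose causing 50% mortality. ED50 is the dose protecting 50% of mice against pentylenetetrazole-induced seizures. Therapeutic index = LD50/ED50.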

[3] = Therapeutic index, ratio of LD50 for mouse to ED50 for pentylenetetrazol-induced seizure in mouse; assay type: organism-based; details: in vivo, read-out: Ratio LD50/ED50; in short: as §3
[4] = Neurotoxicity in ip dosed mouse assessed as impaired motor coordination administered 30 mins prior to test by chimney test; assay type: toxicity, organism-based; details: in vivo
In short: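 Mice, Chimney test. TD50 is the dose that produces minimal neurological toxicity (impaired motor coordination) in 50% of animals, estimated from testing at several doses.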

Mus musculus [5] = test: Anticonvulsant activity in ip dosed mouse assessed as protection against pentylenetetrazol-induced seizure administered 30 min prior to pentylenetetrazol-challenge measured after 60 mins; assay type: functional
In short: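 Mice received several doses for quantification. ED50 taken as the dose protecting 50% of mice against pentylenetetrazol-induced seizures.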

Mus musculus [6] = test: Anticonvulsant activity in mouse assessed as protection against maximal electroshock-induced seizure at 1 mmol/kg, ip administered 30 min prior to maximal electroshock-challenge measured after 60 mins relative to control; assay type: functional
Mus musculus [7] = test: Anticonvulsant activity in mouse assessed as protection against picrotoxin-induced seizure at 1 mmol/kg, ip administered 30 min prior to picrotoxin-challenge measured after 60 mins relative to control; assay type: functional
Mus musculus [8] = test: Anticonvulsant activity in mouse assessed as protection against strychnine-induced seizure at 1 mmol/kg, ip administered 30 min prior to strychnine-challenge measured after 60 mins relative to control; assay type: functional
Mus musculus [9] = test: Anticonvulsant activity in mouse assessed as protection against pentylenetetrazol-induced seizure at 1 mmol/kg, ip administered 30 min prior to pentylenetetrazol-challenge measured after 60 mins relative to control; assay type: functional
T47D = test: Growth inhibition of human T47D cells at 10 uM relative to control; assay type: functional; details: read-out: GI; in short: as §2
MDA-MB-231 = test: Growth inhibition of human MDA-MB-231 cells at 10 uM relative to control; assay type: functional; details: read-out: GI; in short: as §1
MCF7 = test: Growth inhibition of human MCF7 cells at 10 uM relative to control; assay type: functional; details: read-out: GI; in short: as §1
PC-3 = test: Growth inhibition of human PC3 cells at 10 uM relative to control; assay type: functional; details: read-out: GI; in short: as §1
UO-31 = test: Growth inhibition of human UO31 cells at 10 uM relative to control; assay type: functional; details: read-out: GI; in short: as §2
SN12C = test: Growth inhibition of human SN12C cells at 10 uM relative to control; assay type: functional; details: read-out: GI; in short: as §2
RXF 393 = test: Growth inhibition of human RXF393 cells at 10 uM relative to control; assay type: functional; details: read-out: GI; in short: as §1
CAKI-1 = test: Growth inhibition of human CAKI-1 cells at 10 uM relative to control; assay type: functional; details: read-out: GI; in short: as §1
ACHN = test: Growth inhibition of human ACHN cells at 10 uM relative to control; assay type: functional; details: read-out: GI; in short: as §1
[10] = Growth inhibition of human 786-O cells at 10 uM relative to control; assay type: functional; details: 786-0, read-out: GI; in short: as §1
OVCAR-8 = test: Growth inhibition of human OVCAR8 cells at 10 uM relative to control; assay type: functional; details: read-out: GI; in short: as §1
SK-MEL-28 = test: Growth inhibition of human SK-MEL-28 cells at 10 uM relative to control; assay type: functional; details: read-out: GI; in short: as §1
U-251 = test: Growth inhibition of human U251 cells at 10 uM relative to control; assay type: functional; details: read-out: GI; in short: as §2
SNB-19 = test: Growth inhibition of human SNB19 cells at 10 uM relative to control; assay type: functional; details: read-out: GI; in short: as §2
SF-268 = test: Growth inhibition of human SF268 cells at 10 uM relative to control; assay type: functional; details: read-out: GI; in short: as §1
KM12 = test: Growth inhibition of human KM12 cells at 10 uM relative to control; assay type: functional; details: read-out: GI; in short: as §1
HCT-116 = test: Growth inhibition of human HCT116 cells at 10 uM relative to control; assay type: functional; details: read-out: GI; in short: as §1
HCT-15 = test: Growth inhibition of human HCT15 cells at 10 uM relative to control; assay type: functional; details: read-out: GI; in short: as §1
NCI-H522 = test: Growth inhibition of human NCI-H522 cells at 10 uM relative to control; assay type: functional; details: read-out: GI; in short: as §1
NCI-H23 = test: Growth inhibition of human NCI-H23 cells at 10 uM relative to control; assay type: functional; details: read-out: GI; in short: as §1
NCI-H226 = test: Growth inhibition of human NCI-H226 cells at 10 uM relative to control; assay type: functional; details: read-out: GI; in short: as §1
SR = test: Growth inhibition of human SR cells at 10 uM relative to control; assay type: functional; details: read-out: GI; in short: as §2
MDA-MB-468 = test: Growth inhibition of human MDA-MB-468 cells at 10 uM relative to control; assay type: functional; details: read-out: GI; in short: as §1
[11] = Growth inhibition of human Hs 578T cells at 10 uM relative to control; assay type: functional; details: read-out: GI; in short: as §1

Cc1ccccc1-n1c(C)nc2cc(N3C(=O)CSC3c3ccc(Cl)cc3)ccc2c1=O (centres undefined)
inhibition of growth at 10 µM (SK-OV-3): 29.2%
inhibition of growth at 10 µM (OVCAR-4): 5%
inhibition of growth at 10 µM (OVCAR-3): 5.2%
inhibition of growth at 10 µM (UACC-62): 18%
inhibition of growth at 10 µM (SK-MEL-5): 4%
inhibition of growth at 10 µM (MDA-MB-435): 7.7%
inhibition of growth at 10 µM (SNB-75): 7.6%
inhibition of growth at 10 µM (SF-539): 5%
inhibition of growth at 10 µM (A549): 12%
inhibition of growth at 10 µM (EKVX): 4%
inhibition of growth at 10 µM (RPMI-8226): 9.2%
inhibition of growth at 10 µM (MOLT-4): 39.1%
inhibition of growth at 10 µM (K562): 8.4%
inhibition of growth at 10 µM (CCRF-CEM): 11.3%
inhibition of growth at 10 µM (HL-60(TB)): 6%
Ratio TD50/ED50 (Mus musculus [1]): 1.5
LD50 [2]: 1040 µmol/kg
selectivity ratio [3]: 2.53
TD50 at 0.5 h [4]: 600 µmol/kg
ED50 (Mus musculus [5]): 410 µmol/kg
Activity (Mus musculus [6]): 100%
Activity (Mus musculus [7]): 75%
Activity (Mus musculus [8]): 0%
Activity (Mus musculus [9]): 100%
inhibition of growth at 10 µM (T47D): 4%
inhibition of growth at 10 µM (MDA-MB-231): 23.7%
inhibition of growth at 10 µM (MCF7): 5.2%
inhibition of growth at 10 µM (PC-3): 8%
inhibition of growth at 10 µM (UO-31): 15%
inhibition of growth at 10 µM (SN12C): 5%
inhibition of growth at 10 µM (RXF 393): 3%
inhibition of growth at 10 µM (CAKI-1): 3%
inhibition of growth at 10 µM (ACHN): 3.5%

Cc1ccccc1-n1c(C)nc2cc(N3C(=O)CSC3c3ccccc3)ccc2c1=O (centres undefined)
inhibition of growth at 10 µM [10]: 3%
inhibition of growth at 10 µM (OVCAR-8): 5%
inhibition of growth at 10 µM (OVCAR-4): 3%
inhibition of growth at 10 µM (MDA-MB-435): 9.7%
inhibition of growth at 10 µM (SK-MEL-28): 5%
inhibition of growth at 10 µM (U-251): 13%
inhibition of growth at 10 µM (SNB-19): 9.7%
inhibition of growth at 10 µM (SNB-75): 19.5%
inhibition of growth at 10 µM (SF-268): 14.2%
inhibition of growth at 10 µM (KM12): 15.5%
inhibition of growth at 10 µM (HCT-116): 16%
inhibition of growth at 10 µM (HCT-15): 13.3%
inhibition of growth at 10 µM (NCI-H522): 18%
inhibition of growth at 10 µM (NCI-H23): 4.4%
inhibition of growth at 10 µM (NCI-H226): 14.3%
inhibition of growth at 10 µM (A549): 8.1%
inhibition of growth at 10 µM (EKVX): 12.8%
inhibition of growth at 10 µM (RPMI-8226): 21.4%
inhibition of growth at 10 µM (SR): 35.3%
inhibition of growth at 10 µM (MOLT-4): 46.3%
inhibition of growth at 10 µM (K562): 37.6%
inhibition of growth at 10 µM (CCRF-CEM): 31.1%
inhibition of growth at 10 µM (HL-60(TB)): 32.7%
Ratio TD50/ED50 (Mus musculus [1]): 1.06
LD50 [2]: 1500 µmol/kg
selectivity ratio [3]: 2.13
TD50 at 0.5 h [4]: 750 µmol/kg
ED50 (Mus musculus [5]): 700 µmol/kg
Activity (Mus musculus [6]): 100%
Activity (Mus musculus [7]): 50%
Activity (Mus musculus [8]): 0%
Activity (Mus musculus [9]): 100%
inhibition of growth at 10 µM (MDA-MB-468): 25.8%
inhibition of growth at 10 µM (T47D): 25.8%
inhibition of growth at 10 µM [11]: 6%
inhibition of growth at 10 µM (MDA-MB-231): 17.3%
inhibition of growth at 10 µM (MCF7): 21.8%
inhibition of growth at 10 µM (PC-3): 26.9%
inhibition of growth at 10 µM (UO-31): 22%
inhibition of growth at 10 µM (SN12C): 3%
inhibition of growth at 10 µM (CAKI-1): 15.6%
